Hit rate of the full screen: of about 360,000 compounds, about 3,600 (1%) were called active. What follows is part of a selection rich in actives, with near analogues and random picks from the rest. Unmarked numbers belong to inactive results.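 The calls were made as follows: active = activation above the mean activation of all test compounds in the run plus 3 SD (cut at about 38% in these data); inactive = the rest.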

Trace amine-associated receptor 1 (Homo sapiens), sequence (Q96RJ0 whole entry, looked up): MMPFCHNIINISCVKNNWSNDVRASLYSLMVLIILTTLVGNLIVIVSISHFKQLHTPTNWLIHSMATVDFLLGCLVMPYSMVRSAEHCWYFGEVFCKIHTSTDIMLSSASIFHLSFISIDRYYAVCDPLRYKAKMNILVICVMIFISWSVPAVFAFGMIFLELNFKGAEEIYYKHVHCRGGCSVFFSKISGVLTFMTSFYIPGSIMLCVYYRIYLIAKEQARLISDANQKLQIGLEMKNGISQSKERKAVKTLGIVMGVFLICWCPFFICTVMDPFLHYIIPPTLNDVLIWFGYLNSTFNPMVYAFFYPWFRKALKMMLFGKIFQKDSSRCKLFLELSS

This test concerns the target Trace amine-associated receptor 1 (Homo sapiens) (UniProt Q96RJ0). The experiment in a line: human TAAR1 agonists, primary screen, Fluo-8 calcium fluorescence, CHO RD-HGA16 cells (AID 624467). Particulars: CHO RD-HGA16 TAAR1, Fluo-8 calcium fluorescence; at 3 µM; hits give high values; vehicle wells 0%, saturating PEA agonist 100%. A digest of the protocol:
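Benchmarks: low control DMSO, high control PEA (EC100); System: CHO RD-HGA16 cells carrying human TAAR1 plus Gα16; Detection: Fluo-8 fluorescence, 5 s baseline then 140 s kinetic read; Schedule: 17-24 h plating, Fluo-8 75 min 37 °C, 30 min RT; Read-out basis: % activation from peak over basal fluorescence ratio, DMSO-to-PEA scaled.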
With `N#CNC1=NCN(CCc2ccccc2)CN1`, the activation is 63.9% (active).

As to `Clc1cccc2c1C1CC2CCN1Cc1ccccc1` (stereo unspecified), the activation is -1.9%.

For `CCOC(=O)CC1(NC(=O)c2cc(COc3cncc(Cl)c3)on2)CCCCC1`, the activation is 4.12%.

Turning to `CCc1cc(=O)oc2c(C)c(OCC(=O)NCCN3CCOCC3)ccc12`, the activation is 2.36%.

In the case of `COc1ccc(/C(N)=N/OC(=O)CCCc2ccccc2)cc1`, the activation was 5.81%.

As for `COC1=CCC2([N+](=O)[O-])CN(CC(=O)O)CC1([N+](=O)[O-])C2` (stereo unspecified), the activation is 1.51%.

For `COC(=O)[C@]12C[C@H](CC(=O)NCCCCc3ccccc3)C(=O)N(Cc3ccc4c(c3)OCO4)C1=C[C@H](C(C)(C)C)O[C@@H]2C`, the activation is 5.91%.

For the compound `O=C(Nc1ccc(F)cc1)Nc1nnc([C@H]2C[C@H](O)[C@@H](CO)O2)s1`, the activation was 45% (active).

`O=C(NCc1ccccc1)[C@H]1CCCN1C(=O)[C@@H]1CCCN1C(=O)c1ccc(Cl)cc1Cl`: the activation was 0.11%.

Turning to `CCOC(=O)N(Cc1ccccc1)C1CC1`, the activation is 3.18%.

`C[C@H](NC(=O)c1ccccc1)C(=O)OCC(=O)c1c[nH]c2ccccc12`: the activation was 70% (active).

Take `Cc1nc2ccccc2n1CC(=O)N/N=C/c1cccs1`: the activation was 41% (active).

As for `CCOC(=O)N1CCN(C(=O)C[C@H]2C[C@@]3(C(=O)OC)C(=C[C@H](C4CCCC4)O[C@@H]3C)N(Cc3ccccc3)C2=O)CC1`, the activation was -1.14%.

`Cc1cccc2cc(CN(Cc3nnnn3Cc3ccccc3)C3CCCC3)c(=O)[nH]c12`: the activation was 12%.

As to `Cc1c(CN2CCCCC2)c(O)n(CCO)c(=O)c1C#N`, the activation is 11.5%.

In the case of `NC(CSC(c1ccccc1)(c1ccccc1)c1ccc(-c2ccccc2)cc1)C(=O)O` (stereo unspecified), the activation is 3.19%.

With `COc1cccc(NC(=O)Nc2nnc(N3CCCCC3C)s2)c1` (stereo unspecified), the activation is 0.7%.

As for `CCOC(=O)Cn1c2c(n(-c3ccc(F)cc3)c1=O)C=C(c1ccccc1)[C@@H](C)C(C(=O)N(C)C1CCCCC1)=C2`, the activation was -1.16%.

For the compound `N#Cc1cccc(C(=O)NCC2CCN(C(=O)C(=O)c3cc4ccccc4o3)CC2)c1`, the activation is 2.73%.

Take `c1ccc2c(c1)C(=NC1CCCCC1)NC2=NC1CCCCC1`: the activation is 83.2% (active).

As for `CC(C)CNc1cccc2c1S(=O)(=O)N[C@H](CC(C)C)CO2`, the activation was -0.51%.

For the compound `COC(=O)[C@]12C[C@H](CC(=O)NCCC(C)C)C(=O)N(CCc3ccc(OC)c(OC)c3)C1=C[C@H](C(C)(C)C)O[C@@H]2C`, the activation is -1.91%.

`COc1ccc(-n2c(-c3ccc(Cl)cc3)n[nH]c2=S)c(OC)c1`: the activation was 1%.

With `CC(=O)NC1=NN(C(C)=O)C(C)(c2ccc(Cl)s2)S1` (stereo unspecified), the activation was 5.71%.

Take `CCC(C(=O)Nc1ccc(C(C)C)cc1)c1ccccc1` (stereo unspecified): the activation is 95.2% (active).

Turning to `CCCc1cc(C(=O)Nc2ccc(C(=O)OC)cc2)cs1`, the activation is 42.9% (active).

On to `Cc1ccccc1N/C(SCc1ccc(Cl)cc1)=C(/C#N)C(N)=O`, for which the activation is 6.27%.

In the case of `COc1ccc(C2=CN(Cc3ccccc3)C(c3ccc(OC)cc3)CC2=O)cc1` (stereo unspecified), the activation is -1.8%.

For the compound `CCN(CC(=O)Nc1c(F)cccc1F)C(=O)c1ccc(S(=O)(=O)N2CCCCC2)cc1`, the activation is 8.1%.

As for `O=[N+]([O-])c1cc(S(=O)(=O)NCCc2ccccn2)ccc1Cl`, the activation is 68.6% (active).

As for `CC1(Oc2ccccc2-c2ccno2)CCN(Cc2ccc(-c3ccccc3)o2)C1` (stereo unspecified), the activation was 1.77%.

Regarding `CCOC(=O)c1cnc(SC)nc1Sc1ccc(Cl)cc1Cl`, the activation is 9.74%.

Consider `COc1cccc(NC(=O)N(C)C[C@@H]2OCc3cn(nn3)CCCC(=O)N([C@@H](C)CO)C[C@H]2C)c1`, for which the activation was 1.34%.

Take `NS(=O)(=O)c1ccc(CNC(=S)NC(=O)c2ccco2)cc1`: the activation was 1.56%.

Take `COc1ccccc1CCNS(=O)(=O)c1cn(C)nc1C`: the activation was 4.37%.

In the case of `CN(C)CCCN(C(=O)c1ccc(S(=O)(=O)N2CCCc3ccccc32)cc1)c1nc2ccc(F)cc2s1`, the activation was 58.5% (active).

For `Cc1cc(NCCc2c[nH]c3ccccc23)ccc1Oc1cccnc1`, the activation was -0.68%.

As to `CSc1ccc(Oc2cccc3c2S(=O)(=O)N([C@H](C)c2ccccc2)C[C@@H](COCc2ccccc2)O3)cc1C`, the activation is -0.58%.

For the compound `Nc1cc(=O)n(Cc2ccccc2)c(=O)n1Cc1ccccc1`, the activation is 1.88%.

For `O=C(NCCCN1CCOCC1)c1cn(-c2ccccc2)nc1-c1ccc(F)cc1`, the activation was 3.53%.

In the case of `COc1ccc(CCNCc2c(-c3ccccc3)n(C)c3ccccc23)cc1`, the activation was 37.6% (active).

Regarding `CCOC(=O)c1cc2c(=O)[nH]c(C(Cl)(Cl)Cl)nc2o1`, the activation is 2.83%.

As for `C=CCNC(=S)N1CCc2[nH]c3ccccc3c2C1`, the activation was 6.5%.

`O=c1[nH]c(-c2ccccc2)cn1C1CCN(Cc2ccc(-c3nc4ccc(F)cc4nc3-c3ccccc3)cc2)CC1`: the activation is 2.82%.

As to `Cc1ccc(N2C(=O)C(NC(=O)c3c(F)cccc3F)(C(F)(F)F)C3=C2CC(C)(C)CC3=O)cc1` (stereo unspecified), the activation was 0.87%.

`OC(COc1ccccc1)CN1CCN(c2cccc(Cl)c2)CC1` (stereo unspecified): the activation was 4.5%.

In the case of `CC(C)[C@H]1COCCS(=O)(=O)N1Cc1ccccc1-c1cccc2c1sc1ccccc12`, the activation is 1.46%.

`CCCc1nc2c(c(=O)c3ccccc3n2C)c(=O)n1C1CCCCCC1`: the activation is 46.7% (active).

For `O=C(Nc1ccc(Cl)cc1)N1CCc2[nH]c3ccccc3c2C1`, the activation was 50.1% (active).

As to `O=C(Nc1nnc(COc2ccccc2)s1)Nc1ccccc1F`, the activation is -0.19%.

Consider `CCc1nc2ccc(C(=O)N3CCN(c4cccc(Cl)c4)CC3)cc2nc1CC`, for which the activation is 1.12%.

`O=C(OCCOc1ccccc1F)c1cc(S(=O)(=O)N2CCOCC2)ccc1F`: the activation is 3.93%.

On to `COc1ccc(NS(=O)(=O)c2cc3c(cc2C)N(C(C)=O)CCO3)cc1`, for which the activation was 1.33%.

On to `CC1CCC2(CC1)NC(=O)N(CC(=O)c1ccc3c(c1)OCO3)C2=O` (stereo unspecified), for which the activation is 1.46%.

`O=[N+]([O-])c1cc(Cl)cc(/C=N/NC(=S)Nc2cc(S(=O)(=O)N3CCOCC3)ccc2Cl)c1O`: the activation was 0.47%.

Turning to `O=S(=O)(Cc1cc(Sc2ccccc2)nc(-c2ccccc2)n1)c1ccccc1`, the activation was 11.3%.

As for `COC(=O)C1=C(C)N(Cc2cccc(C(F)(F)F)c2)C(=NCc2ccccc2)NC1c1ccccc1C(F)(F)F` (stereo unspecified), the activation is 1.05%.

As for `CC(NC(=O)C(=O)NN=C1CCC(C(C)(C)C)CC1)c1ccccc1` (stereo unspecified), the activation was -1.32%.

For the compound `O=C(NC1CCCC1)c1cc(-c2ccccc2)on1`, the activation was 2.47%.

With `CN(O)C(=S)c1ccccc1`, the activation was 4.65%.

In the case of `O=C1CCCC(O)=C1C=NCCc1ccccc1`, the activation was 60.6% (active).

With `Cc1ccc2cc(C)c(N3CCN(c4ccc(F)cc4)CC3)nc2c1`, the activation was 1.28%.

For the compound `COc1cc(NC(=O)CN2C(=O)NC(C)(c3ccc(OC(F)F)cc3)C2=O)cc(OC)c1OC` (stereo unspecified), the activation was 5.76%.

As to `O=C(NCCCc1ccccc1)C(=O)NCC1OCCN1S(=O)(=O)c1ccccc1` (stereo unspecified), the activation is 8.57%.

Consider `O=S(=O)(c1cccs1)N1CCCc2nc(-c3ccc(Br)cc3)ccc21`, for which the activation is 1.37%.

Turning to `CC(C)c1ccc(S(=O)(=O)NC2CCCC2)cc1`, the activation is 1.12%.

`N#Cc1ccc(OCCCN2CCC(C(O)(c3ccccc3)c3ccccc3)CC2)c(F)c1`: the activation was 51% (active).

With `C[C@H]1CN([C@@H](C)CO)C(=O)CCCn2nncc2CO[C@@H]1CN(C)C(=O)Nc1ccc(N2CCN(C)CC2)cc1`, the activation is 0.67%.

Take `CC1CCCCN1C(=S)NCc1ccccc1` (stereo unspecified): the activation was 5.09%.

In the case of `COc1ccc2c(c1)OC(O)(C(F)(F)C(F)F)CC2=O` (stereo unspecified), the activation is 56.3% (active).

For `O=[N+]([O-])c1ccc2[nH]c3c(c2c1)CCCC3O` (stereo unspecified), the activation is 2.87%.

Consider `Nc1ncnc2c1ncn2[C@@H]1O[C@H](C(=O)N[C@@H](CCc2ccccc2)C(=O)N2CCCN(Cc3cccs3)CC2)[C@@H](O)[C@H]1O`, for which the activation is -0.59%.

Regarding `Brc1ccc(COCCc2cn(Cc3ccccc3)c3ccccc23)cc1`, the activation was 0.28%.

Take `CSCCC(NS(=O)(=O)c1ccc2c(c1)oc(=O)n2C)C(=O)NC1CCCc2ccccc21` (stereo unspecified): the activation was 4.94%.

As for `CC/C(=C(/c1ccccc1)c1ccc(OCC[N+](C)(C)C)cc1)c1ccccc1`, the activation was 13.5%.

As for `COc1cc(NC(=O)c2ccc(-c3csc(C)n3)cc2)c(OC)cc1Cl`, the activation is 3.15%.

Take `Cc1ccc(NC(=O)c2cnc(SCC(=O)NCC3CCCO3)n(C)c2=O)cc1` (stereo unspecified): the activation was 1.71%.

`C=CCNC(=O)c1sc(SC)cc1-c1ccc(Cl)cc1`: the activation was 4.3%.

In the case of `CC(C)C[C@H](NC(=O)CC1CCCC1)C(=O)N1CCC[C@H]1C(=O)NCc1ccccc1`, the activation is 1.37%.

Regarding `CCCCNS(=O)(=O)CCNCc1ccccc1OC`, the activation was -1.08%.

`CCn1nccc1C(=O)Nc1ccc(S(=O)(=O)NC23CC4CC(CC(C4)C2)C3)cc1`: the activation is 42.5% (active).

With `COc1ccc(CC(N)c2csc(NC(=O)NC(c3ccccc3)c3ccccc3)n2)cc1` (stereo unspecified), the activation is 21.8%.

Consider `CCc1ccc(/C=N/NC(=O)c2nnn(-c3nonc3N)c2CN2CCc3ccccc32)cc1`, for which the activation was 4.17%.

For the compound `COc1ccc(OC)c(NC(=S)N2CCc3ccccc3C2)c1`, the activation is 69.4% (active).

For `NC(=O)COc1ccc(/C=N/NC(=O)C2CCCN2S(=O)(=O)c2ccc(Cl)cc2)cc1` (stereo unspecified), the activation was 5.15%.

As for `Cc1cccnc1CCNC(=O)C1CCC(=O)N(Cc2cccc(F)c2)C1` (stereo unspecified), the activation was 0.59%.

For the origin of these results see PubChem BioAssay AID624467 (The Scripps Research Institute Molecular Screening Center, 2012).
